Measurements from ChEMBL document CHEMBL5143750, “Bisubstrate Inhibitors of Severe Acute Respiratory Syndrome Coronavirus-2 Nsp14 Methyltransferase” (ACS Med Chem Lett, 2022).

Experiments:
A549 [1] = assay: Cytotoxicity against human A549 cells overexpressing ACE2 and TMPRSS2 assessed as cell viability at 50 uM incubated for 48 hrs by MTS assay; format: functional; details: read-out: Activity
In short: (§1)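 A549 AT host cells were used for viability read-out. More than 95% viability at 50 μM was classed as nontoxic. CC50 values came from at least duplicate determinations and were averaged.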

[2] = Metabolic stability in CD-1 mouse liver S9 fraction assessed as half life at 1 micromol/L in presence of UDPGA measured upto 24 hrs by LC-MS/MS analysis; format: ADME, subcellular; details: s9, 24 h, 1 µM, dose 1 µmol/L
A549 [3] = assay: Cytotoxicity against human A549 cells overexpressing ACE2 and TMPRSS2 incubated for 48 hrs by MTS assay; format: functional; in short: as §1
[4] = Metabolic stability in CD-1 mouse plasma at 1 micromol/L measured upto 24 hrs by LC-MS/MS analysis; format: ADME, cell-free; details: dose 1 µmol/L
[5] = Metabolic stability in human liver S9 fraction assessed as half life at 1 micromol/L in presence of NADPH measured upto 24 hrs by LC-MS/MS analysis; format: ADME, subcellular; details: s9, 24 h, 1 µM, dose 1 µmol/L
[6] = Metabolic stability in human liver S9 fraction assessed as half life at 1 micromol/L in presence of UDPGA measured upto 24 hrs by LC-MS/MS analysis; format: ADME, subcellular; details: s9, 24 h, 1 µM, dose 1 µmol/L
[7] = biological target: Replicase polyprotein 1ab (Severe acute respiratory syndrome coronavirus 2) (UniProt P0DTD1); assay: Stabilization of SARS-CoV-2 NSP14 expressed in Escherichia coli BL21(DE3) assessed as change in melting temperature at 200 uM incubated for 4 mins by SYPRO orange dye based thermal shift assay
[8] = Metabolic stability in CD-1 mouse liver S9 fraction assessed as half life at 1 micromol/L in presence of NADPH measured upto 24 hrs by LC-MS/MS analysis; format: ADME, subcellular; details: s9, 24 h, 1 µM, dose 1 µmol/L
[9] = Metabolic stability in human plasma at 1 micromol/L measured upto 24 hrs by LC-MS/MS analysis; format: ADME, cell-free; details: dose 1 µmol/L
In short: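 Compound was incubated in human plasma, and percentage remaining was followed over the incubation. Data are mean ± SD.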

## Nc1ncnc2c1ncn2[C@@H]1O[C@H](C[C@@H](N)CC[C@H](N)C(=O)O)[C@@H](O)[C@H]1O [SINEFUNGIN]
A549 [1]
  viability at 50 µM: > 95%

## Nc1ncnc2c1ncn2[C@@H]1O[C@H](CNS(=O)(=O)c2ccc3nc(Cl)ccc3c2)[C@@H](O)[C@H]1O
A549 [1]
  viability at 50 µM: > 95%

## O=c1ccc2ccc(O)cc2o1 [UMBELLIFERONE]
[2]
  t1/2: 0.8 min

## CCC(CC)COC(=O)[C@H](C)N[P@](=O)(OC[C@H]1O[C@@](C#N)(c2ccc3c(N)ncnn23)[C@H](O)[C@@H]1O)Oc1ccccc1
A549 [3]
  CC50: 43 µM

## CC(=O)Nc1ncnc2c1ncn2[C@@H]1O[C@H](CNS(=O)(=O)c2ccc3ccccc3c2)[C@@H](OC(C)=O)[C@H]1OC(C)=O
A549 [3]
  CC50: > 100 µM

## Nc1ncnc2c1ncn2[C@@H]1O[C@H](CNC(=O)c2ccc3ccccc3c2)[C@@H](O)[C@H]1O
A549 [1]
  viability at 50 µM: > 95%

## Nc1ncnc2c1ncn2[C@@H]1O[C@H](CNS(=O)(=O)c2ccc3ccccc3c2)[C@@H](O)[C@H]1O
[4]
  t1/2 at 24 h, 1 µM: > 24 h
[5]
  t1/2: 674 min
[6]
  t1/2: > 45 min
[7]
  ΔTm: > 8 °C
A549 [1]
  viability at 50 µM: > 95%
[8]
  t1/2: 273 min
[2]
  t1/2: > 45 min
[9]
  t1/2 at 24 h, 1 µM: > 24 h

## Nc1ncnc2c1ncn2[C@@H]1O[C@H](CNCc2ccc3ccccc3c2)[C@@H](O)[C@H]1O
A549 [1]
  viability at 50 µM: > 95%

## Nc1ncnn2c([C@@H]3O[C@H](CNS(=O)(=O)c4ccc5ccccc5c4)[C@@H](O)[C@H]3O)ccc12
[4]
  t1/2 at 24 h, 1 µM: > 24 h
[5]
  t1/2: 842 min
[6]
  t1/2: > 45 min
[7]
  ΔTm: > 8 °C
A549 [3]
  CC50: > 100 µM
[8]
  t1/2: 28.9 min
[2]
  t1/2: > 45 min
[9]
  t1/2 at 24 h, 1 µM: > 24 h

## Nc1ncnc2c1ncn2[C@@H]1O[C@H](CNS(=O)(=O)c2ccc3cccnc3c2)[C@@H](O)[C@H]1O
A549 [1]
  viability at 50 µM: > 95%

## CC(=O)O[C@@H]1[C@H](OC(C)=O)[C@@H](CNS(=O)(=O)c2ccc3ccccc3c2)O[C@H]1n1cnc2c(N)ncnc21
A549 [3]
  CC50: > 100 µM

## CC(=O)Nc1ncnc2c1ncn2[C@@H]1O[C@H](CNS(=O)(=O)c2ccc3ccccc3c2)[C@@H](O)[C@H]1O
[7]
  ΔTm: > 8 °C
A549 [3]
  CC50: > 100 µM

## CC(C)C(=O)O[C@@H]1[C@H](OC(=O)C(C)C)[C@@H](CNS(=O)(=O)c2ccc3ccccc3c2)O[C@H]1n1cnc2c(N)ncnc21
A549 [3]
  CC50: > 100 µM

## CC(=O)O[C@@H]1[C@H](OC(C)=O)[C@@H](CNS(=O)(=O)c2ccc3ccccc3c2)O[C@H]1c1ccc2c(N)ncnn12
A549 [3]
  CC50: 63 µM
